Results taken from PMC5403476 (International Journal of Molecular Medicine, 2017).
Residues, ends and D or L forms follow the SMILES beside them.

How the values were obtained:
Format in all cases: cell-based, human
EA.hy926 cells = test: Cell viability by MTT assay; details: 62.5, 125 and 250 µM, up to 250 µM; presence or absence of Ang II (1 µM); 24 h
Outline: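 EA.hy926 cells were grown in DMEM with 10% FBS, penicillin and streptomycin at 37°C in 5% CO2. Cells were treated with Ang II (1 µM) plus test compound (62.5, 125 or 250 µM) for 24 h at 37°C, then with MTT for 4 h. Plates were spun and formazan was dissolved in DMSO, read at 540 nm. Data are mean ± SD of at least 3 experiments, compared by unpaired t-test.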

[1] = tested on: p38 MAPK phosphorylation in EA.hy926 cells; test: Phosphorylation of p38 MAPK by western blot; details: 30 min
Outline: (§1)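 Ang II-stimulated EA.hy926 cells were lysed for 60 min in Tris/EDTA/NP-40 buffer with phosphatase and protease inhibitors, and protein was measured by BCA. Each lane took 40 µg protein on SDS-PAGE, transferred to nitrocellulose and blocked 2 h in 5% milk/TBS-T. Primary antibodies (1:1,000) were applied overnight at 4°C and secondaries at 1:3,000, with ECL detection and densitometry. Data are mean ± SD, at least 3 experiments.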

[2] = tested on: iNOS expression in Ang II-stimulated EA.hy926 cells; test: iNOS expression by western blot; details: 24 h
Outline: as §1

[3] = tested on: intracellular ROS in Ang II-stimulated EA.hy926 cells; test: Intracellular ROS generation; details: Ang II alone (1 µM, 30 min), compared with the untreated cells
Outline: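 Cells were seeded for 24 h, then pre-treated with test compound for 30 min. Ang II (1 µM) was added for a further 30 min at 37°C. Cells were loaded with 40 µM carboxy-DCFH-DA, and DCF fluorescence plus DAPI were imaged by fluorescence microscopy.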

[4] = tested on: ET-1 expression in Ang II-stimulated EA.hy926 cells; test: ET-1 expression by western blot; details: 24 h
Outline: as §1

[5] = tested on: ERK phosphorylation in EA.hy926 cells; test: Phosphorylation of ERK by western blot; details: 30 min
Outline: as §1

[6] = tested on: NO production in Ang II-stimulated EA.hy926 cells; test: NO production; details: Ang II alone (1 µM, 24 h), compared with the untreated cells
Outline: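 EA.hy926 cells were incubated with test compound and Ang II for 24 h. Nitrite in the medium was taken as the NO indicator. Medium was mixed 1:1 with Griess reagent (1% sulfanilamide, 0.1% naphthylethylenediamine dihydrochloride in 2.5% phosphoric acid) for 10 min at room temperature and read at 540 nm, with fresh medium as blank. Data are mean ± SD, at least 3 experiments.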

[7] = tested on: JNK phosphorylation in EA.hy926 cells; test: Phosphorylation of JNK by western blot; details: 30 min
Outline: as §1

| Compound | cytotoxic effect (MTT) (EA.hy926 cells) | phosphorylated p38 MAPK, Ang II alone [1] | iNOS expression, Ang II alone [2] | ROS fluorescence intensity, Ang II alone [3] | ET-1 expression, Ang II alone [4] | phosphorylated ERK, Ang II alone [5] | NO generation, Ang II alone [6] | phosphorylated JNK, Ang II alone [7] |
| --- | --- | --- | --- | --- | --- | --- | --- | --- |
| CSCC[C@H](NC(=O)[C@@H](N)[C@@H](C)O)C(=O)N[C@@H](CCC(=O)O)C(=O)N1CCC[C@H]1C(=O)NCC(=O)N[C@@H](CCCCN)C(=O)N1CCC[C@H]1C(=O)O [purified peptide, Thr-Met-Glu-Pro-Gly-Lys-Pro] (H-TMEPGKP-OH) | No significant toxic effects | – | – | – | – | – | – | – |
| angiotensin II (DRVYIHPF; Angiotensin-2; UniProt P01019 25-32, looked up) [Ang II] | – | elevated | markedly increased | increased markedly | markedly increased | elevated | markedly induced NO generation | elevated |
